How the values were obtained:
[1] = target: T1, DNA excision repair protein ERCC-5 (Homo sapiens, UniProt P28715); assay: Concentration required for 50% inhibition of Xeroderma pigmentosum G
T1 sequence (P28715 whole entry): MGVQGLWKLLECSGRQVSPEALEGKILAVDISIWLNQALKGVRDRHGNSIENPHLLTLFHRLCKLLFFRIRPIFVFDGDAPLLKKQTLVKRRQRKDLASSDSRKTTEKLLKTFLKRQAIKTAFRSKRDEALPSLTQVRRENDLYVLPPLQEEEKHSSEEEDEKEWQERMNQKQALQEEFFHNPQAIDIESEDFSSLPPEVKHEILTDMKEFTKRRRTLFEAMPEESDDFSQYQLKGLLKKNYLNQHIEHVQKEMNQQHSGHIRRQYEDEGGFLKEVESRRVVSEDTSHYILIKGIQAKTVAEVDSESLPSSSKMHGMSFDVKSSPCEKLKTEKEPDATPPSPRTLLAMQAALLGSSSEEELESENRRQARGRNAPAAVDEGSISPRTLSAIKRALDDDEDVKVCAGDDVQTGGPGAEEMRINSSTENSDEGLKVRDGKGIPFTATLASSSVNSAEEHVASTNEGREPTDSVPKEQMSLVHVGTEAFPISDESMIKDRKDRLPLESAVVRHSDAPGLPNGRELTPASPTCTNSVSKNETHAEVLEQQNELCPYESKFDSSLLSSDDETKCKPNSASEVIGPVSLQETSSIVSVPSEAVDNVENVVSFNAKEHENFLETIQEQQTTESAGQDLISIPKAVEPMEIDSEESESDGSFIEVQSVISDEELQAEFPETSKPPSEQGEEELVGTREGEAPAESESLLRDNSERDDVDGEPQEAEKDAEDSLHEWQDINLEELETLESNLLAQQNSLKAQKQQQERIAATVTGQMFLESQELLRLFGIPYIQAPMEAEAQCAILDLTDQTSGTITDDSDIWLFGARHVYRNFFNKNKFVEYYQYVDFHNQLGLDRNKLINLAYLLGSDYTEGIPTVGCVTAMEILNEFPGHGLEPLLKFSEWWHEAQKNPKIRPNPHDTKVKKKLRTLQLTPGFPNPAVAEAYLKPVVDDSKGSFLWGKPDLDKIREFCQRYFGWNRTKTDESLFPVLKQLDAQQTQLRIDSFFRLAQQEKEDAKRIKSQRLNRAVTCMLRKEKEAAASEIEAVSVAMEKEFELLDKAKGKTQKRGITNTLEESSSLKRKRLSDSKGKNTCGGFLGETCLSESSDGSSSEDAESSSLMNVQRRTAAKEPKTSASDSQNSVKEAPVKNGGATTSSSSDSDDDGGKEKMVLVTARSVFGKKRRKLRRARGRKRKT
Summary of the method: (§1)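 Fluorescence nuclease assay with 5 pmol BVT substrate in buffer at pH 8.0 containing 10 mM MgCl₂, 0.5 mM 2-mercaptoethanol, BSA and circular plasmid. Enzyme was 180 U FEN1 or 50 ng XPG. Reactions ran 90 min at room temperature and were stopped with 0.025% SDS/12.5 mM EDTA. Fluorescence was read at 485 nm excitation/538 nm emission.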

[2] = target: Flap endonuclease 1 (Homo sapiens, UniProt P39748); assay: Concentration required for 50% inhibition of Flap endonuclease-1; summary of the method: as §1
Flap endonuclease 1, sequence (P39748 whole entry): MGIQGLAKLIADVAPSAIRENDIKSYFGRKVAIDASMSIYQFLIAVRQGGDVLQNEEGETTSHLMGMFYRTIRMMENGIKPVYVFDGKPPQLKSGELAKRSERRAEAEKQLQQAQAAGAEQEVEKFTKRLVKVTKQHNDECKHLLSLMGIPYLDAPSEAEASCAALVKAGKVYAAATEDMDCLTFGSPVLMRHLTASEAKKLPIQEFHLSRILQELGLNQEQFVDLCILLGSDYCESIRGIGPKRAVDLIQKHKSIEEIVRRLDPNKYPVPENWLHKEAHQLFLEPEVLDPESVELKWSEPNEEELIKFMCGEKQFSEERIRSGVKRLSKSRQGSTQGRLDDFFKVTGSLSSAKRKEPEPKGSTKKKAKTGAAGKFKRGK

IC50 [1] [µM]	IC50 [2] [µM]	Compound
41	64.2	O=C(O)C(=O)CC(=O)c1ccco1
97	63.2	O=C(CC(=O)c1nnn[nH]1)c1ccc(Oc2ccccc2)cc1
> 100	> 100	C=C(CC(=O)c1ccc(Oc2ccccc2)cc1)C(=O)O
31.7	46.4	O=C(O)C(=O)Cc1ncc(-c2ccccc2)s1
> 100	> 100	O=C(CC(=O)c1cc(=O)[nH]o1)c1ccc(Oc2ccccc2)cc1
1.85	7.65	O=C(O)C(=O)CC(=O)c1ccc(-c2ccccc2)s1
0.57	0.19	COc1ccc(-c2ccc(Cl)c(C(=O)CC(=O)C(=O)O)c2)cc1
0.31	0.44	O=C(O)C(=O)CC(=O)c1ccc(-c2ccc(OC(F)(F)F)cc2)s1
0.98	10.8	O=C(O)C(=O)CC(=O)c1ccc(-c2ccc(Cl)cc2)o1
1.77	0.41	O=C(O)C(=O)CC(=O)c1ccc(-c2ccc(Cl)cc2)cc1Cl
38.7	10.1	O=C(O)C(=O)CC(=O)c1cccs1
13.1	6.96	O=C(O)C(=O)CC(=O)c1cccc(Cl)c1
> 100	37.9	O=C(O)C(=O)CC(=O)c1c(Cl)cccc1Cl
1.85	12.2	O=C(O)C(=O)CC(=O)c1ccc(-c2ccccc2Cl)o1
3.13	13.5	CC(C)(C)c1ccc(-c2ccc(C(=O)CC(=O)C(=O)O)o2)cc1
1.59	1.36	COc1ccc(-c2cccc(C(=O)CC(=O)C(=O)O)c2)cc1
1.87	1.75	O=C(O)C(=O)CC(=O)c1ccc(Oc2ccccc2)cc1
3.24	3.62	O=C(O)C(=O)CC(=O)c1cccc(-c2ccccc2)c1

IC50 [1] [µM]	IC50 [2] [µM]	Compound
22.1	17.7	O=C(O)C(=O)CC(=O)c1cccc(Cl)c1Cl
54.5	12.9	Cc1ccccc1C(=O)CC(=O)C(=O)O
5.44	7.31	O=C(O)C(=O)CC(=O)c1cccc(Oc2ccccc2)c1
9.85	5.53	O=C(O)C(=O)CC(=O)c1ccc(Cl)cc1Cl
7	1.82	O=C(O)C(=O)CC(=O)c1cc(Cl)ccc1Cl
1.13	0.33	O=C(O)C(=O)CC(=O)c1cc(-c2ccccc2)ccc1Cl
75.4	24.9	O=C(O)C(=O)CC(=O)c1ccccc1
1.6	3.5	O=C(O)C(=O)CC(=O)c1ccc(-c2ccccc2)cc1
> 100	> 100	O=C(CC(=O)c1nnn[nH]1)c1ccc(-c2ccccc2)cc1
1.4	11.3	CCOc1ccc(-c2ccc(C(=O)CC(=O)C(=O)O)o2)cc1
52.4	34.3	COc1ccc(Cn2nnnc2C(=O)CC(=O)c2ccc(-c3ccccc3)cc2)cc1
0.9	0.57	O=C(O)C(=O)CC(=O)c1ccc(-c2ccc(Cl)c(F)c2)s1
38.1	3.51	O=C(O)C(=O)CC(=O)c1ccccc1Cl
78.5	14.5	O=C(O)C(=O)CC(=O)c1ccccc1F
> 100	29	O=C(c1ccc(Oc2ccccc2)cc1)c1ncc2cccnc2c1O
12.7	19.3	O=C(O)C(=O)CC(=O)c1ccc(Cl)cc1
1.81	1.66	O=C(O)C(=O)CC(=O)c1ccc(-c2ccccc2)o1
